Where “and” joins values, the source holds several entries; their conditions need not be identical. Equal entries are not always repeated.
The compounds below were run on HEK-293T (assay: Multiplex assay against HEK293T). Conditions: human, 12 h, 1 µM, compound concentration 1 uM.
Format: toxicity, cell-based
Method in brief: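 Cells stained live at seeding with Hoechst33342, BioTracker Green Microtubule Cytoskeleton Dye, MitoTracker Red and Annexin V Alexa Fluor 680 were imaged on a CQ1 microscope at 37°C and 5% CO2 after compound addition. Their classification by CellPathfinder machine-learning gating ran from Hoechst high-intensity objects versus normal cells, to healthy, pyknosed or fragmented nuclei among normal cells, to mitotic or apoptotic among pyknosed cells. Tubulin, mitochondrial-mass and membrane-permeability phenotypes are per cents of healthy-nucleus cells.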
In the case of `N#Cc1cc(F)cc(-c2nc(-c3ccc(F)cn3)no2)c1`, the “Population Apoptotic (%)” value is reported as 38% and 64%, the “Population Fragmented Nuclei (%)” value is reported as 10% and 6% and the “Population Healthy Nuclei (%)” value is reported as 76% and 77%. For the same compound, the “Population Hoechst High Intensity Objects (%)” value was 5% and 8%, the “Population Membrane Permeable-Phenotype (%)” value was 0% and the “Population Mitochondria Different-Phenotype (%)” value was 41% and 55%. For the same compound, the “Population Mitotic Cells (%)” value was 61% and 36%, the “Population Normal (%)” value was 95% and 91% and the “Population Pyknosed Nuclei (%)” value was 12% and 15%. For the same compound, the “Population Tubulin-Different-Phenotype (%)” value was 25% and 22% and the “Total Cell Count” value was 280 and 342.
With `O=c1cccc2n1C[C@@H]1CNC[C@H]2C1` [CYTISINICLINE] the “Population Apoptotic (%)” value was 13.38% and 21.1%, the “Population Fragmented Nuclei (%)” value was 1.29% and 6.54% and the “Population Healthy Nuclei (%)” value was 52.75% and 22.22%. The “Population Hoechst High Intensity Objects (%)” value was 0.64% and 0%, the “Population Membrane Permeable-Phenotype (%)” value was 0.61% and 0% and the “Population Mitochondria Different-Phenotype (%)” value was 39.26% and 17.65%. For the same compound, the “Population Mitotic Cells (%)” value was 86.62% and 78.9%, the “Population Normal (%)” value was 99.36% and 100% and the “Population Pyknosed Nuclei (%)” value was 45.95% and 71.24%. For the same compound, the “Total Cell Count” value was 311 and 153.

Same assay, conditions: human, 12 h, 10 µM, compound concentration 10 uM
`N#Cc1cc(F)cc(-c2nc(-c3ccc(F)cn3)no2)c1` was tested, and the “Population Apoptotic (%)” value was 45%, the “Population Fragmented Nuclei (%)” value was 10% and 8% and the “Population Healthy Nuclei (%)” value was 73% and 77%. The “Population Hoechst High Intensity Objects (%)” value was 4% and 10%, the “Population Membrane Permeable-Phenotype (%)” value was 0% and the “Population Mitochondria Different-Phenotype (%)” value was 51% and 61%. For the same compound, the “Population Mitotic Cells (%)” value was 55% and 54%, the “Population Normal (%)” value was 95% and 89% and the “Population Pyknosed Nuclei (%)” value was 16% and 13%. For the same compound, the “Population Tubulin-Different-Phenotype (%)” value was 29% and 22% and the “Total Cell Count” value was 383 and 269.
With `O=c1cccc2n1C[C@@H]1CNC[C@H]2C1` [CYTISINICLINE] the “Population Apoptotic (%)” value was 15.45% and 10.14%, the “Population Fragmented Nuclei (%)” value was 3.17% and 4.62% and the “Population Hoechst High Intensity Objects (%)” value was 0%. The “Population Membrane Permeable-Phenotype (%)” value was 0.66% and 0%, the “Population Mitochondria Different-Phenotype (%)” value was 17.11% and 7.41% and the “Population Mitotic Cells (%)” value was 84.55% and 89.86%. For the same compound, the “Population Normal (%)” value was 100%, the “Population Pyknosed Nuclei (%)” value was 43.31% and 79.77% and the “Total Cell Count” value was 284 and 173.

Same assay, conditions: human, 24 h, 1 µM, compound concentration 1 uM
With `N#Cc1cc(F)cc(-c2nc(-c3ccc(F)cn3)no2)c1` the “Population Apoptotic (%)” value was 43% and 48%, the “Population Fragmented Nuclei (%)” value was 9% and 7% and the “Population Healthy Nuclei (%)” value was 77% and 82%. For the same compound, the “Population Hoechst High Intensity Objects (%)” value was 6% and 7%, the “Population Membrane Permeable-Phenotype (%)” value was 0% and the “Population Mitochondria Different-Phenotype (%)” value was 19% and 36%. For the same compound, the “Population Mitotic Cells (%)” value was 56% and 51%, the “Population Normal (%)” value was 93% and 92% and the “Population Pyknosed Nuclei (%)” value was 12% and 9%. For the same compound, the “Population Tubulin-Different-Phenotype (%)” value was 12% and 15% and the “Total Cell Count” value was 353 and 463.
In the case of `O=c1cccc2n1C[C@@H]1CNC[C@H]2C1` [CYTISINICLINE], the “Population Apoptotic (%)” value is reported as 15.52% and 25.56%, the “Population Fragmented Nuclei (%)” value is reported as 1.39% and 3.33% and the “Population Healthy Nuclei (%)” value is reported as 75.5% and 36.67%. For the same compound, the “Population Hoechst High Intensity Objects (%)” value was 0.2% and 0%, the “Population Membrane Permeable-Phenotype (%)” value was 1.32% and 5.45% and the “Population Mitochondria Different-Phenotype (%)” value was 17.41% and 14.55%. The “Population Mitotic Cells (%)” value was 84.48% and 74.44%, the “Population Normal (%)” value was 99.8% and 100% and the “Population Pyknosed Nuclei (%)” value was 23.11% and 60%. The “Population Tubulin-Different-Phenotype (%)” value was 11.08% and 16.36%.

Same assay, conditions: human, 24 h, 10 µM, compound concentration 10 uM
In the case of `N#Cc1cc(F)cc(-c2nc(-c3ccc(F)cn3)no2)c1`, the “Population Apoptotic (%)” value is reported as 41% and 39%, the “Population Fragmented Nuclei (%)” value is reported as 10% and the “Population Healthy Nuclei (%)” value is reported as 74% and 79%. For the same compound, the “Population Hoechst High Intensity Objects (%)” value was 4% and 8%, the “Population Membrane Permeable-Phenotype (%)” value was 0% and the “Population Mitochondria Different-Phenotype (%)” value was 34% and 40%. For the same compound, the “Population Mitotic Cells (%)” value was 58% and 60%, the “Population Normal (%)” value was 95% and 91% and the “Population Pyknosed Nuclei (%)” value was 14% and 9%. For the same compound, the “Population Tubulin-Different-Phenotype (%)” value was 18% and 12% and the “Total Cell Count” value was 479 and 363.
For `O=c1cccc2n1C[C@@H]1CNC[C@H]2C1` [CYTISINICLINE], the “Population Apoptotic (%)” value was 18.82% and 14.41%, the “Population Fragmented Nuclei (%)” value was 2.13% and 5.14% and the “Population Healthy Nuclei (%)” value was 81.43% and 42.99%. The “Population Hoechst High Intensity Objects (%)” value was 0%, the “Population Membrane Permeable-Phenotype (%)” value was 0.24% and 0% and the “Population Mitochondria Different-Phenotype (%)” value was 15.44% and 7.61%. The “Population Mitotic Cells (%)” value was 81.18% and 85.59%, the “Population Normal (%)” value was 100% and the “Population Tubulin-Different-Phenotype (%)” value was 7.6% and 1.09%. For the same compound, the “Total Cell Count” value was 517 and 214.

Same assay, conditions: human, 48 h, 1 µM, compound concentration 1 uM
With `N#Cc1cc(F)cc(-c2nc(-c3ccc(F)cn3)no2)c1` the “Population Apoptotic (%)” value was 35% and 27%, the “Population Fragmented Nuclei (%)” value was 15% and 11% and the “Population Healthy Nuclei (%)” value was 77% and 81%. The “Population Hoechst High Intensity Objects (%)” value was 1% and 0%, the “Population Membrane Permeable-Phenotype (%)” value was 1% and the “Population Mitochondria Different-Phenotype (%)” value was 16% and 18%. The “Population Mitotic Cells (%)” value was 64% and 72%, the “Population Normal (%)” value was 98% and 99% and the “Population Pyknosed Nuclei (%)” value was 6%. For the same compound, the “Population Tubulin-Different-Phenotype (%)” value was 11% and 10% and the “Total Cell Count” value was 585 and 715.
In the case of `O=c1cccc2n1C[C@@H]1CNC[C@H]2C1` [CYTISINICLINE], the “Population Fragmented Nuclei (%)” value is reported as 2.45% and 3.98%, the “Population Healthy Nuclei (%)” value is reported as 88.37% and 61.69% and the “Population Hoechst High Intensity Objects (%)” value is reported as 0%. For the same compound, the “Population Membrane Permeable-Phenotype (%)” value was 2.27% and 1.61%, the “Population Mitochondria Different-Phenotype (%)” value was 16.42% and 20.97% and the “Population Mitotic Cells (%)” value was 94.29% and 66.67%. The “Population Normal (%)” value was 100%.

Same assay, conditions: human, 48 h, 10 µM, compound concentration 10 uM
With `N#Cc1cc(F)cc(-c2nc(-c3ccc(F)cn3)no2)c1` the “Population Apoptotic (%)” value was 39% and 48%, the “Population Fragmented Nuclei (%)” value was 16% and the “Population Healthy Nuclei (%)” value was 75% and 77%. For the same compound, the “Population Hoechst High Intensity Objects (%)” value was 1% and 4%, the “Population Membrane Permeable-Phenotype (%)” value was 1% and the “Population Mitochondria Different-Phenotype (%)” value was 18% and 22%. For the same compound, the “Population Mitotic Cells (%)” value was 60% and 51%, the “Population Normal (%)” value was 98% and 95% and the “Population Pyknosed Nuclei (%)” value was 8% and 5%. For the same compound, the “Population Tubulin-Different-Phenotype (%)” value was 9% and 11% and the “Total Cell Count” value was 643 and 501.
In the case of `O=c1cccc2n1C[C@@H]1CNC[C@H]2C1` [CYTISINICLINE], the “Population Apoptotic (%)” value is reported as 9.77% and 19.7%, the “Population Fragmented Nuclei (%)” value is reported as 5.36% and 2.25% and the “Population Healthy Nuclei (%)” value is reported as 85.61% and 79.15%. The “Population Hoechst High Intensity Objects (%)” value was 0.14% and 0%, the “Population Membrane Permeable-Phenotype (%)” value was 5.39% and 1.78% and the “Population Mitochondria Different-Phenotype (%)” value was 8.88% and 16.01%. For the same compound, the “Population Mitotic Cells (%)” value was 90.23% and 80.3%, the “Population Normal (%)” value was 99.86% and 100% and the “Population Pyknosed Nuclei (%)” value was 9.03% and 18.59%.
